pIC50: −log10 of the molar value. Active and inactive are the calls of the source. The calls are words filed in the database; no cut-off is given here.
Experiments:
HCT-15 = assay: Cytotoxicity against human HCT-15 cells assessed as cell growth inhibition; format: functional, cell-based
Method in brief: (§1)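 Compounds were dissolved in sterile DMSO as 10 mg ml−1 stocks and tested for in vitro growth inhibition of human cancer cell lines. Doxorubicin was the standard drug and DMSO (0.01%) the vehicle control. IC50 values are reported as means.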

CAL-27 [1] = assay: Cytotoxicity against human CAL-27 cells assessed as cell growth inhibition; format: functional, cell-based; method in brief: as §1
A549 = assay: Cytotoxicity against human A549 cells assessed as cell growth inhibition; format: functional, cell-based
Method in brief: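 Compounds were dissolved in sterile DMSO as 10 mg ml−1 stocks and tested in vitro for cytotoxicity in a cell-line panel, with DMSO (0.01%) as vehicle control and doxorubicin as standard. Mean IC50 values were reported, and the normal lung epithelial cells were tested up to 100 μM.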

CAL-27 [2] = assay: Cell cycle arrest in human CAL-27 cells assessed as accumulation at S phase at 16 uM incubated for 24 hrs by flow cytometry (reference value: 3.6 %); format: functional
CAL-27 [3] = assay: Cell cycle arrest in human CAL-27 cells assessed as accumulation at G2/M phase at 16 uM incubated for 24 hrs by flow cytometry (reference value: 11.9 %); format: functional
CAL-27 [4] = assay: Cell cycle arrest in human CAL-27 cells assessed as accumulation at G2/M phase at 32 uM incubated for 24 hrs by flow cytometry (reference value: 11.9 %); format: functional
SCC-9 [5] = assay: Cell cycle arrest in human SCC-9 cells assessed as accumulation at G0/G1 phase at 16.2 uM incubated for 24 hrs by flow cytometry (reference value: 70.8 %); format: functional
SCC-9 [6] = assay: Cell cycle arrest in human SCC-9 cells assessed as accumulation at S phase at 32.4 uM incubated for 24 hrs by flow cytometry (reference value: 14.4 %); format: functional
SCC-9 [7] = assay: Cell cycle arrest in human SCC-9 cells assessed as accumulation at G2/M phase at 16.2 uM incubated for 24 hrs by flow cytometry (reference value: 14.2 %); format: functional
CAL-27 [8] = assay: Induction of apoptosis in human CAL-27 cells assessed as live cells at 16 uM incubated for 24 hrs by Annexin V-FITC/PI staining based flow cytometric analysis (reference value: 99.8 %); format: functional
Method in brief: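 CAL27 cells were treated with vehicle, doxorubicin or test compounds at 10–63 μM, and apoptosis was assessed by annexin V–FITC/PI staining with flow cytometry. Cells were scored as live, early apoptotic, late apoptotic or necrotic. The vehicle was DMSO (0.01%).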

CAL-27 [9] = assay: Induction of apoptosis in human CAL-27 cells assessed as necrotic cells at 32 uM incubated for 24 hrs by Annexin V-FITC/PI staining based flow cytometric analysis (reference value: 0.0 %); format: functional
SCC-9 [10] = assay: Induction of apoptosis in human SCC-9 cells assessed as live cells at 16.2 uM incubated for 24 hrs by Annexin V-FITC/PI staining based flow cytometric analysis (reference value: 95.7 %); format: functional
SCC-9 [11] = assay: Induction of apoptosis in human SCC-9 cells assessed as early apoptotic cells at 16.2 uM incubated for 24 hrs by Annexin V-FITC/PI staining based flow cytometric analysis (reference value: 2.8 %); format: functional
SCC-9 [12] = assay: Induction of apoptosis in human SCC-9 cells assessed as late apoptotic cells at 16.2 uM incubated for 24 hrs by Annexin V-FITC/PI staining based flow cytometric analysis (reference value: 1.4 %); format: functional
SCC-9 [13] = assay: Induction of apoptosis in human SCC-9 cells assessed as early apoptotic cells at 32.4 uM incubated for 24 hrs by Annexin V-FITC/PI staining based flow cytometric analysis (reference value: 2.8 %); format: functional
CAL-27 [14] = assay: Induction of apoptosis in human CAL-27 cells assessed as downregulation of vimentin gene expression at 32 uM by qRT-PCR analysis; format: functional, cell-based
Method in brief: (§2)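 CAL27 cells were treated with test compounds at several concentrations. Relative expression of vimentin, E-cad, Nanog, Oct-4, Bax and BcL-2 was measured by qRT-PCR against vehicle-treated control cells.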

CAL-27 [15] = assay: Induction of apoptosis in human CAL-27 cells assessed as downregulation of Nanog gene expression at 16 uM by qRT-PCR analysis; format: functional, cell-based; method in brief: as §2
CAL-27 [16] = assay: Induction of apoptosis in human CAL-27 cells assessed as downregulation of Nanog gene expression at 32 uM by qRT-PCR analysis; format: functional, cell-based; method in brief: as §2
CAL-27 [17] = assay: Induction of apoptosis in human CAL-27 cells assessed as downregulation of BcL-2 gene expression at 32 uM by qRT-PCR analysis; format: functional, cell-based; method in brief: as §2
CAL-27 [18] = assay: Induction of apoptosis in human CAL-27 cells assessed as upregulation of Bax gene expression at 16 uM by qRT-PCR analysis; format: functional, cell-based
Method in brief: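 CAL27 cells were treated with test agents at different concentrations. Relative mRNA levels of vimentin, E-cad, Nanog, Oct-4, Bax and Bcl-2 were then quantified by qRT-PCR as apoptosis, EMT and stemness markers.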

SCC-9 [19] = assay: Induction of apoptosis in human SCC-9 cells assessed as downregulation of Oct-4 gene expression at 16 uM by qRT-PCR analysis; format: functional, cell-based
SCC-9 [20] = assay: Induction of apoptosis in human SCC-9 cells assessed as downregulation of Nanog gene expression at 16 uM by qRT-PCR analysis; format: functional, cell-based
SCC-9 [21] = assay: Induction of apoptosis in human SCC-9 cells assessed as downregulation of BcL-2 gene expression at 16 uM by qRT-PCR analysis; format: functional, cell-based
SCC-9 [22] = assay: Induction of apoptosis in human SCC-9 cells assessed as downregulation of BcL-2 gene expression at 32 uM by qRT-PCR analysis; format: functional, cell-based
SCC-9 [23] = assay: Induction of apoptosis in human SCC-9 cells assessed as upregulation of Bax gene expression at 32 uM by qRT-PCR analysis; format: functional, cell-based

COc1ccc(-c2csc(NC(=O)CN3CCN(Cc4c(O)c(OC)c(O)c5c4C(=O)OC4C5O[C@H](CO)[C@@H](O)[C@@H]4O)CC3)n2)cc1 (stereo not given in full)
pIC50 (HCT-15): 4.15
pIC50 (CAL-27 [1]): 4.80
pIC50 (A549): < 4.00
Activity (CAL-27 [2]): 2.1%
Activity (CAL-27 [3]): 12.3%
Activity (CAL-27 [4]): 9.4%
Activity (SCC-9 [5]): 71.4%
Activity (SCC-9 [6]): 12.4%
Activity (SCC-9 [7]): 10.6%
Activity (CAL-27 [8]): 94.5%
Activity (CAL-27 [9]): 1.9%
Activity (SCC-9 [10]): 44.2%
Activity (SCC-9 [11]): 6.2%
Activity (SCC-9 [12]): 40.8%
Activity (SCC-9 [13]): 5.9%
Activity (CAL-27 [14]): Active
Activity (CAL-27 [15]): Active
Activity (CAL-27 [16]): Active
Activity (CAL-27 [17]): Active
Activity (CAL-27 [18]): Active
Activity (SCC-9 [19]): Active
Activity (SCC-9 [20]): Active
Activity (SCC-9 [21]): Active
Activity (SCC-9 [22]): Active
Activity (SCC-9 [23]): Active

— ChEMBL document CHEMBL5108039, “Piperazine tethered bergenin heterocyclic hybrids: design, synthesis, anticancer activity, and molecular docking studies” (RSC Med Chem, 2022)
